From ChEMBL document CHEMBL1782042, “Efficient microwave-assisted synthesis and antitumor activity of novel 4,4'-methylenebis[2-(3-aryl-4,5-dihydro-1H-pyrazol-5-yl)phenols]” (Eur J Med Chem, 2011)

Key:
U-251 [1] = assay: Anticancer activity against human U251 cells after 48 hrs by sulforhodamine B assay; format: functional; conditions: U-251, 48 h
Outline: (§1)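 NCI 60-cell-line screen, second stage. Five concentration levels (100, 10, 1.0, 0.1 and 0.01 μM), 48 h continuous drug exposure. Cell growth was estimated by sulforhodamine B protein staining. GI50 is the concentration giving a 50% reduction in net protein increase relative to control cells over the drug incubation. Compounds entered this stage after an earlier single-dose screen.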

KM12 [2] = assay: Anticancer activity against human KM12 cells after 48 hrs by sulforhodamine B assay; format: functional; conditions: KM12, 48 h
Outline: (§2)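 NCI 60-cell-line in vitro screen, second stage: five concentration levels (100, 10, 1.0, 0.1 and 0.01 μM) with 48 h continuous drug exposure. Cell growth was estimated by sulforhodamine B protein staining. GI50 is the drug concentration that gives a 50% reduction in net protein increase relative to control cells over the incubation.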

SN12C [3] = assay: Cytotoxicity against human SN12C cells; format: cell-based
Outline: (§3)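 NCI 60 human tumour cell line screen; five concentration levels (100, 10, 1.0, 0.1 and 0.01 μM), 48 h continuous drug exposure. Cell growth estimated by sulforhodamine B (SRB) protein staining. GI50 taken as the drug concentration giving a 50% reduction in net protein increase relative to control cells over the incubation.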

SNB-75 = assay: Cytotoxicity against human SNB75 cells; format: cell-based; outline: as §3
HOP-62 [4] = assay: Anticancer activity against human HOP62 cells after 48 hrs by sulforhodamine B assay; format: functional; conditions: HOP-62, 48 h; outline: as §2
OVCAR-8 = assay: Cytotoxicity against human OVCAR8 cells; format: cell-based
Outline: (§4)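 NCI 60 human tumour cell line screen, second stage at five concentrations (100, 10, 1.0, 0.1 and 0.01 μM). Continuous drug exposure for 48 h, with cell growth estimated by sulforhodamine B protein staining. GI50 is the drug concentration giving a 50% reduction in net protein increase relative to control cells over the incubation.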

MCF7 = assay: Anticancer activity against human MCF7 cells after 48 hrs by sulforhodamine B assay; format: functional; conditions: MCF7, 48 h; outline: as §2
SK-MEL-2 = assay: Anticancer activity against human SK-MEL-2 cells after 48 hrs by sulforhodamine B assay; format: functional; conditions: SK-MEL-2, 48 h; outline: as §2
HOP-62 [5] = assay: Cytotoxicity against human HOP62 cells; format: cell-based; outline: as §4
OVCAR-3 = assay: Cytotoxicity against human OVCAR3 cells; format: cell-based; outline: as §4
U-251 [6] = assay: Cytotoxicity against human U251 cells; format: cell-based; outline: as §3
MDA-MB-468 [7] = assay: Cytotoxicity against human MDA-MB-468 cells; format: cell-based; outline: as §4
NCI-H23 [8] = assay: Anticancer activity against human NCI-H23 cells after 48 hrs by sulforhodamine B assay; format: functional; conditions: NCI-H23, 48 h; outline: as §2
MDA-MB-435 [9] = assay: Anticancer activity against human MDA-MB-435 cells after 48 hrs by sulforhodamine B assay; format: functional; conditions: MDA-MB-435, 48 h; outline: as §2
A498 = assay: Anticancer activity against human A498 cells after 48 hrs by sulforhodamine B assay; format: functional; conditions: A498, 48 h; outline: as §2
KM12 [10] = assay: Cytotoxicity against human KM12 cells; format: cell-based; outline: as §4
SK-MEL-5 [11] = assay: Anticancer activity against human SK-MEL-5 cells after 48 hrs by sulforhodamine B assay; format: functional; conditions: SK-MEL-5, 48 h; outline: as §2
MDA-MB-231 = assay: Anticancer activity against human MDA-MB-231 cells after 48 hrs by sulforhodamine B assay; format: functional; conditions: MDA-MB-231, 48 h; outline: as §2
SR = assay: Cytotoxicity against human SR cells; format: cell-based; outline: as §3
SF-268 = assay: Anticancer activity against human SF268 cells after 48 hrs by sulforhodamine B assay; format: functional; conditions: SF-268, 48 h; outline: as §2
SNB-19 = assay: Cytotoxicity against human SNB19 cells; format: cell-based; outline: as §3
MOLT-4 = assay: Cytotoxicity against human MOLT4 cells; format: cell-based; outline: as §4
HCC 2998 = assay: Cytotoxicity against human HCC2998 cells; format: cell-based; outline: as §4
BT-549 = assay: Anticancer activity against human BT549 cells after 48 hrs by sulforhodamine B assay; format: functional; conditions: BT-549, 48 h; outline: as §2
HT-29 = assay: Anticancer activity against human HT-29 cells after 48 hrs by sulforhodamine B assay; format: functional; conditions: HT-29, 48 h; outline: as §2
HOP-92 [12] = assay: Cytotoxicity against human HOP92 cells; format: cell-based; outline: as §4
LOX IMVI = assay: Cytotoxicity against human LOXIMVI cells; format: cell-based; outline: as §4
EKVX [13] = assay: Cytotoxicity against human EKVX cells; format: cell-based; outline: as §4
UACC-62 [14] = assay: Cytotoxicity against human UACC62 cells; format: cell-based; outline: as §3
HOP-92 [15] = assay: Anticancer activity against human HOP92 cells after 48 hrs by sulforhodamine B assay; format: functional; conditions: HOP-92, 48 h; outline: as §2
UACC-62 [16] = assay: Anticancer activity against human UACC62 cells after 48 hrs by sulforhodamine B assay; format: functional; conditions: UACC-62, 48 h; outline: as §1
COLO 205 [17] = assay: Cytotoxicity against human COLO205 cells; format: cell-based; outline: as §4
SK-MEL-28 [18] = assay: Cytotoxicity against human SK-MEL-28 cells; format: cell-based; outline: as §4
UO-31 = assay: Cytotoxicity against human UO31 cells; format: cell-based; outline: as §3
NCI-H460 = assay: Cytotoxicity against human NCI-H460 cells; format: cell-based; outline: as §4
HL-60(TB) [19] = assay: Anticancer activity against human HL-60(TB) cells after 48 hrs by sulforhodamine B assay; format: functional; conditions: HL-60, 48 h; outline: as §4
TK-10 = assay: Cytotoxicity against human TK10 cells; format: cell-based; outline: as §3
NCI-H322M = assay: Anticancer activity against human NCI-H322M cells after 48 hrs by sulforhodamine B assay; format: functional; outline: as §2
Hs-578T = assay: Cytotoxicity against human Hs578T cells; format: cell-based; outline: as §4
SN12C [20] = assay: Anticancer activity against human SN12C cells after 48 hrs by sulforhodamine B assay; format: functional; outline: as §2
SK-MEL-28 [21] = assay: Anticancer activity against human SK-MEL-28 cells after 48 hrs by sulforhodamine B assay; format: functional; conditions: SK-MEL-28, 48 h; outline: as §2
MDA-MB-468 [22] = assay: Anticancer activity against human MDA-MB-468 cells after 48 hrs by sulforhodamine B assay; format: functional; conditions: MDA-MB-468, 48 h; outline: as §2
NCI-H226 = assay: Cytotoxicity against human NCI-H226 cells; format: cell-based; outline: as §4
SF-295 = assay: Cytotoxicity against human SF295 cells; format: cell-based; outline: as §4
NCI-H23 [23] = assay: Cytotoxicity against human NCI-H23 cells; format: cell-based; outline: as §4
MDA-MB-435 [24] = assay: Cytotoxicity against human MDA-MB-435 cells; format: cell-based; outline: as §4
COLO 205 [25] = assay: Anticancer activity against human COLO205 cells after 48 hrs by sulforhodamine B assay; format: functional; conditions: COLO 205, 48 h; outline: as §2
EKVX [26] = assay: Anticancer activity against human EKVX cells after 48 hrs by sulforhodamine B assay; format: functional; outline: as §2
HCT-116 = assay: Cytotoxicity against human HCT116 cells; format: cell-based; outline: as §4
HL-60(TB) [27] = assay: Cytotoxicity against human HL-60(TB) cells; format: cell-based; outline: as §4
SK-OV-3 [28] = assay: Anticancer activity against human SKOV3 cells after 48 hrs by sulforhodamine B assay; format: functional; conditions: SK-OV-3, 48 h; outline: as §2
SK-OV-3 [29] = assay: Cytotoxicity against human SKOV3 cells; format: cell-based; outline: as §4
SK-MEL-5 [30] = assay: Cytotoxicity against human SK-MEL-5 cells; format: cell-based; outline: as §4
SW-620 = assay: Cytotoxicity against human SW620 cells; format: cell-based; outline: as §3
K562 = assay: Anticancer activity against human K562 cells after 48 hrs by sulforhodamine B assay; format: functional; conditions: K562, 48 h; outline: as §2

## Oc1ccc(Cc2ccc(O)c(C3CC(c4ccc(Cl)cc4)=NN3)c2)cc1C1CC(c2ccc(Cl)cc2)=NN1 (stereo not given)
U-251 [1]
  GI50: 1.8 µM
KM12 [2]
  GI50: 3.09 µM
SN12C [3]
  LC50: > 100 µM
SNB-75
  LC50: > 100 µM
HOP-62 [4]
  GI50: 4.16 µM
OVCAR-8
  LC50: > 100 µM
MCF7
  GI50: 3.04 µM
SK-MEL-2
  GI50: 3.23 µM
HOP-62 [5]
  LC50: > 100 µM
OVCAR-3
  LC50: > 100 µM
U-251 [6]
  LC50: > 100 µM
MDA-MB-468 [7]
  LC50: > 100 µM
NCI-H23 [8]
  GI50: 3.3 µM
MDA-MB-435 [9]
  GI50: 3.21 µM
A498
  GI50: 5.37 µM
KM12 [10]
  LC50: > 100 µM
SK-MEL-5 [11]
  GI50: 3.36 µM
MDA-MB-231
  GI50: 2.65 µM
SR
  LC50: > 100 µM
SF-268
  GI50: 3.22 µM
SNB-19
  LC50: > 100 µM
MOLT-4
  LC50: > 100 µM
HCC 2998
  LC50: > 100 µM
BT-549
  GI50: 4.78 µM
HT-29
  GI50: 7.25 µM
HOP-92 [12]
  LC50: > 100 µM
LOX IMVI
  LC50: > 100 µM
EKVX [13]
  LC50: > 100 µM
UACC-62 [14]
  LC50: 43.6 µM
HOP-92 [15]
  GI50: 3.39 µM
UACC-62 [16]
  GI50: 3.16 µM
COLO 205 [17]
  LC50: > 100 µM
SK-MEL-28 [18]
  LC50: > 100 µM
UO-31
  LC50: > 100 µM
NCI-H460
  LC50: > 100 µM
HL-60(TB) [19]
  GI50: 2.66 µM
TK-10
  LC50: > 100 µM
NCI-H322M
  GI50: 4.17 µM
Hs-578T
  LC50: > 100 µM
SN12C [20]
  GI50: 2.86 µM
SK-MEL-28 [21]
  GI50: 9.84 µM
MDA-MB-468 [22]
  GI50: 3.5 µM
NCI-H226
  LC50: > 100 µM
SF-295
  LC50: > 100 µM
NCI-H23 [23]
  LC50: > 100 µM
MDA-MB-435 [24]
  LC50: > 100 µM
COLO 205 [25]
  GI50: 5.44 µM
EKVX [26]
  GI50: 2.77 µM
HCT-116
  LC50: > 100 µM
HL-60(TB) [27]
  LC50: > 100 µM
SK-OV-3 [28]
  GI50: 4.43 µM
SK-OV-3 [29]
  LC50: > 100 µM
SK-MEL-5 [30]
  LC50: 36.7 µM
SW-620
  LC50: > 100 µM
K562
  GI50: 1.75 µM
